A short description of test [1]: reducers of endogenous Her2 protein level, primary screen, SKBR3 breast tumor cells, AlphaScreen, ATP viability (AID 461).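 As to Her2 level: lower value means less Her2 protein in the cells.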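 As to viability: percent of carrier control wells set as 100% viability.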 The settings on record: 18-24 h, measured here: SKBR3 viability, ATP luminescence, at 10 µM.
Test [2] concerns the target Receptor tyrosine-protein kinase erbB-2 (Homo sapiens) (UniProt P04626). Described as above. The settings on record: 18-24 h, at 10 µM, stronger effect = lower value.
The nature of test [3]: SK-BR-3 cell growth inhibitors, pilot screen, 24 h, human (AID 572;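 active = viability at or below 10% of carrier control in both of two separate runs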;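 also: compound exposure lasted between 18 and 24 h rather than exactly 24 h; 100% = carrier-treated control wells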). The note with it: SK-BR-3 viability, CellTiter-Glo luminescence, at 10 µM, stronger effect = lower value.
The nature of test [4]: HUVEC growth inhibition – cell-based, human, primary screen (AID 575;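 active = viability at or below 30% in both replicate assays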;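 also: 100% = median of untreated cell wells with 0.1% DMSO on each plate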). The note with it: HUVEC proliferation, CellTiter-Glo luminescence, 72 h; at 10 µM; stronger effect = lower value. Put shortly:
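Assay system: Primary human umbilical vein endothelial cells | Quantity: 1250 cells per well | Medium: Supplemented EBM, 2% fetal bovine serum | Detection: CellTiter-Glo luminescence measuring cellular ATP | Read-out: % viability vs DMSO wells | Plate: Collagen-coated 384-well format | Times: 72 h exposure, 37 °C, 5% CO2, 30 min RT equilibration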

Test [5] can be described thus: growth inhibitors of H69AR lung tumor, primary screen, human, duplicate replicates (AID 580;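 active = viability at or under a set limit in both replicates, limit being median viability minus 3 SD, cut at about 48% in these data, passing the limit was not always enough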;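 also: 100% = mean luminescence of untreated wells and 0% = no signal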). The note with it: H69AR lung tumor cells viability, ATP luminescence, 72 h; at 10 µM; stronger effect = lower value.
Test [6] can be described thus: reversal of MRP1-mediated doxorubicin resistance, pilot screen, H69AR cells, doxorubicin co-treatment (AID 601;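 active = viability loss from added drug above about 55%, and viability with drug at most 40%, in both replicates, limit read from the data, passing the limit was not always enough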). The settings on record: CellTiter-Glo, 72 h, at 10 µM; for differential viability (reversal): stronger effect = higher value.
A short description of test [7]: 384-well plate pilot, post-Golgi transport modulator project, inhibition of yeast transport mutant growth (AID 636; in the data active = inhibition above about 31%). The settings on record: absorbance 615 nm, about 18 h, stronger effect = higher value.
Test [8] in a line: growth suppression of yeast trafficking mutant, preliminary HTS, modulators of trafficking downstream of Golgi apparatus project, 1536-format plate, OD 615 nm (AID 637; in the data active = inhibition above about 30%). The note with it: yeast transport mutant growth, absorbance 615 nm, 18 h; stronger effect = higher value.
Where [9] appears, read: H69AR cells + 2 uM doxorubicin, measured here: viability with 2 uM doxorubicin, stronger effect = lower value.
[10] abbreviates: H69AR cells, compound alone cytotoxicity.

Structures are written as SMILES. The source made the active and inactive calls.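 The calls were made as follows, unless noted: active = Her2 level under about 52% in both replicate screens, with viability over 70% of control (limit read from the data); inconclusive = Her2 under the limit in one screen only, or viability under 70%; inactive = Her2 level above the set limit.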

Experimental findings from PubChem BioAssay are described below.

Receptor tyrosine-protein kinase erbB-2 (Homo sapiens), sequence (P04626 whole entry, looked up): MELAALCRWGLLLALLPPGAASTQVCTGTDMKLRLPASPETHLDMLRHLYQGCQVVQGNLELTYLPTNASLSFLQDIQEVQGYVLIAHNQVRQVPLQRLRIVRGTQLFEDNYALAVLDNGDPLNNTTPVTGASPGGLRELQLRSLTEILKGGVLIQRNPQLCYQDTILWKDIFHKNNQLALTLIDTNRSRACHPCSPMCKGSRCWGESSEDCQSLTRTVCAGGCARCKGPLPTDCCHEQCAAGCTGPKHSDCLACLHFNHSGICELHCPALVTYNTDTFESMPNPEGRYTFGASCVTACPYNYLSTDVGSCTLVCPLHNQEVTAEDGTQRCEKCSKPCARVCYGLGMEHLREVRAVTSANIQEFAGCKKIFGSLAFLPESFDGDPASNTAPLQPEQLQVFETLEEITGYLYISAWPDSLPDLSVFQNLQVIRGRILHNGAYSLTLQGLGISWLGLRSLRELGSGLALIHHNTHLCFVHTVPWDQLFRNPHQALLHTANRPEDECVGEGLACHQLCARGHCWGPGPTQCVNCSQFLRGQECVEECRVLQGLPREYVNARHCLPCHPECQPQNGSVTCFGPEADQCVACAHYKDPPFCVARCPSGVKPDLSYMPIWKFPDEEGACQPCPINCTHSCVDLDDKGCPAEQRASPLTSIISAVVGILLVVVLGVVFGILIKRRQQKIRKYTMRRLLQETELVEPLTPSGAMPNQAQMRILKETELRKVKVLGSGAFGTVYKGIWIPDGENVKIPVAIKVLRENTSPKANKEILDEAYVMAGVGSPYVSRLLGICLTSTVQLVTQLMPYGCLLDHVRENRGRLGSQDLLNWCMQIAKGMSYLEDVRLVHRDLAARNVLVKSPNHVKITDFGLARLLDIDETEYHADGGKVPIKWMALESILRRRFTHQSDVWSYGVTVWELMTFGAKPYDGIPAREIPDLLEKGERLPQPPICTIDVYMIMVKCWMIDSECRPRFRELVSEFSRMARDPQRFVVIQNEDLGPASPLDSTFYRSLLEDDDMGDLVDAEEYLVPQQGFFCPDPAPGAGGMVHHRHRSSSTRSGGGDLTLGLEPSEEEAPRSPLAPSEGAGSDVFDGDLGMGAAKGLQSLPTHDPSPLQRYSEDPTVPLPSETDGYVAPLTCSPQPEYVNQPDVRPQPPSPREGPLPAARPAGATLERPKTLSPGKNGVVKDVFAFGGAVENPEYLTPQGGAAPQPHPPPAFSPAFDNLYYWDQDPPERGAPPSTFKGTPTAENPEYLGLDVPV

As to `Cn1c(SCC(=O)N2CCN(c3cccc(Cl)c3)CC2)nnc1-c1ccncc1`, the viability in test [1] is 84%; in test [3], 84% (inactive); in test [4] it was 49.4% (inactive); in test [5], 79.8% (inactive); in test [6] (setting [9]), 98.3%; in test [6] (setting [10]), 79.8%. Moreover, the Her2 level in test [2] was 76% (inactive). Besides, the differential viability (reversal) in test [6] (H69AR cells + 2 uM doxorubicin) is -18.5% (inactive). Moreover, the inhibition in test [7] was 3.59% (inactive); in test [8] it was -1.33% (inactive).
As to `CCCC(NC(=O)c1ccccc1)c1nc2ccccc2n1Cc1ccc(C(=O)OC)o1` (stereo not given), the viability in test [1] is 98%; in test [3] it was 98% (inactive); in test [4], 85.4% (inactive); in test [5], 95% (inactive); in test [6] (setting [9]), 90.9%; in test [6] (setting [10]), 95%. Besides, the Her2 level in test [2] is 105% (inactive). In test [6] (H69AR cells + 2 uM doxorubicin), the differential viability (reversal) was 4.1% (inactive). The inhibition in test [7] is -2.76% (inactive); in test [8], -9.17% (inactive).
Regarding `Cc1ccc(S(=O)(=O)Cc2ccc(C(=O)NCCCN3CCN(C)CC3)o2)cc1`, the viability was 104% in test [1]; 104% (inactive) in test [3]; 96.9% (inactive) in test [4]; 103% (inactive) in test [5]; 92.1% in test [6] (setting [9]); 103% in test [6] (setting [10]). Also, the Her2 level in test [2] is 99.5% (inactive). Also, in test [6] (H69AR cells + 2 uM doxorubicin), the differential viability (reversal) is 11% (inactive). In addition, the inhibition was -0.66% (inactive) in test [7] and -5.64% (inactive) in test [8].
On to `CC1(C)OC(=O)C(=CNC(CCC(N)=O)C(=O)O)C(=O)O1` (stereo not given), for which the viability in test [1] was 100%; in test [3], 100% (inactive); in test [4], 109% (inactive); in test [5], 86.2% (inactive); in test [6] (setting [9]), 101%; in test [6] (setting [10]), 86.2%. In test [2], the Her2 level is 110% (inactive). Further, the differential viability (reversal) in test [6] (H69AR cells + 2 uM doxorubicin) is -14.4% (inactive). For the same molecule, the values for the inhibition in test [7] and in test [8] were 6.49% (inactive) and 5.4% (inactive), respectively.
On to `O=C(O)c1c[nH]c2ccc(S(=O)(=O)N3CCN(c4ccc(F)cc4)CC3)cc2c1=O`, for which the viability in test [1] is 93.5%; in test [3], 93.5% (inactive); in test [4], 91.6% (inactive); in test [5], 93.7% (inactive); in test [6] (setting [9]), 82.8%; in test [6] (setting [10]) it was 93.7%. In test [2], the Her2 level was 124% (inactive). The differential viability (reversal) in test [6] (H69AR cells + 2 uM doxorubicin) is 10.9% (inactive). Besides, the results for the inhibition in test [7] and in test [8] were 0.53% (inactive) and -6.45% (inactive), respectively.
For `CCn1nc(C)c(NC(=O)c2cc(Br)ccc2Cl)c1C`, the viability in test [1] is 84.5%; in test [3], 84.5% (inactive); in test [4] it was 88.5% (inactive); in test [5], 94% (inactive); in test [6] (setting [9]) it was 79.7%; in test [6] (setting [10]), 94%. The Her2 level in test [2] is 78% (inactive). Further, the differential viability (reversal) in test [6] (H69AR cells + 2 uM doxorubicin) is 14.3% (inactive). Moreover, the inhibition in test [7] is -4.42% (inactive); in test [8], 3.44% (inactive).
As to `O=C(NCc1ccco1)c1csc(Nc2ccccc2Cl)n1`, the viability in test [1] was 70.5%; in test [3], 70.5% (inactive); in test [4] it was 60.5% (inactive); in test [5] it was 78.2% (inactive); in test [6] (setting [9]), 79.4%; in test [6] (setting [10]) it was 78.2%. Further, the Her2 level in test [2] is 97.5% (inactive). Further, the differential viability (reversal) in test [6] (H69AR cells + 2 uM doxorubicin) is -1.24% (inactive). The inhibition is -8.24% (inactive) in test [7] and -5.25% (inactive) in test [8].
Consider `O=C(Nc1nccs1)NC(C(F)(F)F)C(F)(F)F`, for which the viability in test [1] is 104%; in test [3] it was 104% (inactive); in test [4] it was 93% (inactive); in test [5], 95.1% (inactive); in test [6] (setting [9]), 95.1%; in test [6] (setting [10]) it was 95.1%. In addition, the Her2 level in test [2] is 87.5% (inactive). The differential viability (reversal) in test [6] (H69AR cells + 2 uM doxorubicin) was -0.09% (inactive). The inhibition was -6.44% (inactive) in test [7] and -0.16% (inactive) in test [8].
As to `CC(C(=O)NC1CCCCCC1)N(c1ccccc1)S(C)(=O)=O` (stereo not given), the viability in test [1] is 112%; in test [3], 112% (inactive); in test [4], 114% (inactive); in test [5], 109% (inactive); in test [6] (setting [9]), 103%; in test [6] (setting [10]), 109%. For the same molecule, the Her2 level in test [2] is 97.5% (inactive). In addition, the differential viability (reversal) in test [6] (H69AR cells + 2 uM doxorubicin) is 6.19% (inactive). The results for the inhibition in test [7] and in test [8] were -2.24% (inactive) and 2.79% (inactive), respectively.
Turning to `C=CCn1c(SCC(=O)c2cc(C)n(C(C)COC)c2C)nc2sc(C)c(C)c2c1=O` (stereo not given), the viability was 97.5% in test [1]; 97.5% (inactive) in test [3]; 68.2% (inactive) in test [4]; 82.8% (inactive) in test [5]; 21.9% in test [6] (setting [9]); 82.8% in test [6] (setting [10]). Further, in test [2], the Her2 level is 77% (inactive). Moreover, the differential viability (reversal) in test [6] (H69AR cells + 2 uM doxorubicin) is 60.8% (active). The inhibition in test [7] is -8.77% (inactive); in test [8], -4.6% (inactive).
In the case of `CCC(C)(C)n1nnnc1C(c1ccncc1)N1CCN(c2cccc(OC)c2)CC1` (stereo not given), the viability in test [1] is 77.5%; in test [3], 77.5% (inactive); in test [4] it was 91.9% (inactive); in test [5], 85.3% (inactive); in test [6] (setting [9]), 85.8%; in test [6] (setting [10]), 85.3%. The Her2 level in test [2] is 82.5% (inactive). In addition, the differential viability (reversal) in test [6] (H69AR cells + 2 uM doxorubicin) is -0.525% (inactive). Also, the inhibition in test [7] was -2.67% (inactive); in test [8] it was 4.26% (inactive).
Regarding `COc1ccc(Cc2noc(-c3ccc(C)cc3)n2)cc1`, the viability in test [1] was 91%; in test [3] it was 91% (inactive); in test [4], 90.1% (inactive); in test [5], 91.2% (inactive); in test [6] (setting [9]) it was 76.3%; in test [6] (setting [10]), 91.2%. Besides, in test [2], the Her2 level was 131% (inactive). Also, the differential viability (reversal) in test [6] (H69AR cells + 2 uM doxorubicin) is 14.9% (inactive). The inhibition in test [7] was 4.87% (inactive); in test [8], 45.8% (active).
As for `CCN1CCc2c(C#N)c(N3CCOCC3)nc(NCc3ccccc3)c2C1`, the viability was 84.5% in test [1]; 84.5% (inactive) in test [3]; 88.4% (inactive) in test [4]; 81.3% (inactive) in test [5]; 77.8% in test [6] (setting [9]); 81.3% in test [6] (setting [10]). Moreover, in test [2], the Her2 level is 88% (inactive). Also, the differential viability (reversal) in test [6] (H69AR cells + 2 uM doxorubicin) is 3.46% (inactive). Besides, the inhibition in test [7] was -6.03% (inactive); in test [8] it was -4.76% (inactive).
Take `COc1cc(NS(=O)(=O)c2ccc(Br)s2)cc(OC)c1`: the viability was 87% in test [1]; 87% (inactive) in test [3]; 89.6% (inactive) in test [4]; 99.9% (inactive) in test [5]; 94.3% in test [6] (setting [9]); 99.9% in test [6] (setting [10]). Further, the Her2 level in test [2] was 104% (inactive). For the same molecule, in test [6] (H69AR cells + 2 uM doxorubicin), the differential viability (reversal) is 5.59% (inactive). For the same molecule, the inhibition in test [7] was -6.53% (inactive); in test [8], -7.7% (inactive).
For `CC(Oc1ccc(Cl)cc1Cl)c1nc(-c2ccc(NC(=O)c3cccnc3)cc2)no1` (stereo not given), the viability in test [1] was 93.5%; in test [3], 93.5% (inactive); in test [4], 55% (inactive); in test [5], 8.04% (active); in test [6] (setting [9]) it was 18.8%; in test [6] (setting [10]), 8.04%. For the same molecule, the Her2 level in test [2] was 74.5% (inactive). Also, in test [6] (H69AR cells + 2 uM doxorubicin), the differential viability (reversal) was -10.7% (inactive). Further, the inhibition is 0% (inactive) in test [7] and 22.2% (inactive) in test [8].
